The values that follow come from ChEMBL document CHEMBL3608275, “Synthesis, nicotinic acetylcholine receptor binding, in vitro and in vivo pharmacology properties of 3'-(substituted pyridinyl)-deschloroepibatidine analogs” (Bioorg Med Chem, 2015).

In assay [1] the target is T1, Neuronal acetylcholine receptor; alpha4/beta2 (Rattus norvegicus, UniProt P09483+P12390). Put plainly: Displacement of [3H]-epibatidine from alpha4beta2 nAChR in rat cerebral cortex homogenates after 4 hrs by liquid scintillation counting. The format is tissue-based. (In a radioligand displacement assay an active substance lowers the binding of a labelled ligand.)
T1 sequence (P09483 whole entry): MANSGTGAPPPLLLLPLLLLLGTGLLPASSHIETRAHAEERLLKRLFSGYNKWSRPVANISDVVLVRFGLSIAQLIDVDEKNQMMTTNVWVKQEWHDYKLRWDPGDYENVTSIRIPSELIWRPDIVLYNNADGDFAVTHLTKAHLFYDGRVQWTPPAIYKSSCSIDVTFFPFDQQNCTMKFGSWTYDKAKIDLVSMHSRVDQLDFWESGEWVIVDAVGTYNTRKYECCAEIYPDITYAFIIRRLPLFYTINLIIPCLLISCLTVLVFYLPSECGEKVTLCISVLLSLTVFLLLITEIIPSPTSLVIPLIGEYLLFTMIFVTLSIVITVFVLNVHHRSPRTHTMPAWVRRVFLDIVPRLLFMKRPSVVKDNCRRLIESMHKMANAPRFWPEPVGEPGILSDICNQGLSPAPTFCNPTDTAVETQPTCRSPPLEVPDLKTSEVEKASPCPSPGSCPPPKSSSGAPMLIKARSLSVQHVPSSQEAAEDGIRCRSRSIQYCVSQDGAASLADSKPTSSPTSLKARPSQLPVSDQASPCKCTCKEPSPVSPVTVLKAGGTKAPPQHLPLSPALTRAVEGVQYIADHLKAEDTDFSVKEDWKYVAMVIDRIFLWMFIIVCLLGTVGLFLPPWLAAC
T1 sequence (P12390 whole entry): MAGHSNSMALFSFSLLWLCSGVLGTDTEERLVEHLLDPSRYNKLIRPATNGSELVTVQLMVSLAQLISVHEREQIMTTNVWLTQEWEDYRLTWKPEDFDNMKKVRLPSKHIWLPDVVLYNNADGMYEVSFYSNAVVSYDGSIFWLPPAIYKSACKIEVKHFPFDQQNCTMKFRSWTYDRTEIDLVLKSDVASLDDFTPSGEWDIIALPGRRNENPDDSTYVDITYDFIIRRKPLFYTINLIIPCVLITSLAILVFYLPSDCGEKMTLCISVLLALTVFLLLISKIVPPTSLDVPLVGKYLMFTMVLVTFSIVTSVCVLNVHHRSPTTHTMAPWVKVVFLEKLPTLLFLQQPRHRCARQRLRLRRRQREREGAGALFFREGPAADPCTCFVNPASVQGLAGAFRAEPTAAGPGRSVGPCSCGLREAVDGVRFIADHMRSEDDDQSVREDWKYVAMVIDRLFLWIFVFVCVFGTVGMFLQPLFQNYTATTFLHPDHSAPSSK
Assay [2] has as its system Mus musculus. As to the kind of experiment: Antinociceptive activity in mouse assessed as maximum latency at 10 mg/kg, administered as intratracheally after 5 mins by tail-flick assay. The format is functional.
For assay [3], the system named is Mus musculus. Put plainly: Antinociceptive activity in mouse assessed as jumping or licking of paw behavior at 10 mg/kg, sc after 5 mins by hot-plate test. In kind it is functional. (In general: Thermal pain tests record how soon the animal reacts.)
Assay [4] relates to Mus musculus. As to the kind of experiment: Antinociceptive activity in sc dosed mouse assessed as reduction of body rectal temperature. The format is functional.
In assay [5] the test system is Mus musculus. Put plainly: Antinociceptive activity in sc dosed mouse assessed as spontaneous locomotor activity measured for 10 mins. The format is functional.
In assay [6] the test system is Mus musculus. As to the kind of experiment: Antinociceptive activity in intratracheally dosed mouse assessed as inhibition of nicotine-induced antinociception after 5 mins by tail-flick assay. The format is functional.
Assay [7] deals with Mus musculus. As to the kind of experiment: Antinociceptive activity in mouse assessed as inhibition of nicotine-induced antinociception at 1000 ug/kg, sc after 5 mins by hot-plate test. In kind it is functional.
Assay [8] has as its target T2, Neuronal acetylcholine receptor; alpha4/beta2 (Rattus norvegicus) (UniProt P09483+P12390). Put plainly: Agonist activity at rat alpha4beta2 nAChR expressed in Xenopus laevis oocytes assessed as mean current response at 100 uM by two-electrode voltage clamp electrophysiology assay relative to acetylcholine. The format is cell-based. In general terms: Two-electrode voltage clamp is typically applied to oocytes expressing channels or transporters.

The target of assay [9] is T3, Neuronal acetylcholine receptor; alpha3/beta4 (Rattus norvegicus) (UniProt P04757+P12392). As to the kind of experiment: Agonist activity at rat alpha3beta4 nAChR expressed in Xenopus laevis oocytes assessed as mean current response at 100 uM by two-electrode voltage clamp electrophysiology assay relative to acetylcholine. The format is cell-based.
Assay [10] deals with Neuronal acetylcholine receptor subunit alpha-7 (Rattus norvegicus) (UniProt Q05941). As to the kind of experiment: Agonist activity at rat alpha7 nAChR expressed in Xenopus laevis oocytes assessed as mean current response at 100 uM by two-electrode voltage clamp electrophysiology assay relative to acetylcholine. The format is cell-based.
Chain of Neuronal acetylcholine receptor subunit alpha-7 (Rattus norvegicus) (Q05941 whole entry): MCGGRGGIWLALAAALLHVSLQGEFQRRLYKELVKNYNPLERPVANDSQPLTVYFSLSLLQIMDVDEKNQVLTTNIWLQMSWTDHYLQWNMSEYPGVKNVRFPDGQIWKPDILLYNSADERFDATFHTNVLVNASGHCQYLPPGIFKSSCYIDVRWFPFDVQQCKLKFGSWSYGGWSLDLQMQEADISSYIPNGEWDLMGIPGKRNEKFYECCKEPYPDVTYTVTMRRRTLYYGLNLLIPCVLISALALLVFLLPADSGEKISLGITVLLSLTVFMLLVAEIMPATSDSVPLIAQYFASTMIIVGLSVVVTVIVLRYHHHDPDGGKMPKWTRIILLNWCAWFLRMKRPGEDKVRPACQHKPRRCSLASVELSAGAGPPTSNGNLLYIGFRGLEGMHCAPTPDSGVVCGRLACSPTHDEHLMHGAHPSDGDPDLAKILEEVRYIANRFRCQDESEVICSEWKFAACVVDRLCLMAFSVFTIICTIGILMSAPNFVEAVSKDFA
For assay [11], the target named is T1, Neuronal acetylcholine receptor; alpha4/beta2. As to the kind of experiment: Antagonist activity at rat alpha4beta2 nAChR expressed in Xenopus laevis oocytes assessed as inhibition of acetylcholine-induced mean current response by two-electrode voltage clamp electrophysiology assay. In kind it is cell-based. The essentials: (§1)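 Rat nAChRs in Xenopus oocytes under two-electrode voltage clamp. […] IC50 is taken from concentration-inhibition curves.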

Assay [12] addresses Neuronal acetylcholine receptor; alpha3/beta4 (Rattus norvegicus, UniProt P04757+P12392). As to the kind of experiment: Antagonist activity at rat alpha3beta4 nAChR expressed in Xenopus laevis oocytes assessed as inhibition of acetylcholine-induced mean current response by two-electrode voltage clamp electrophysiology assay. The format is cell-based. An outline of the steps: as §1

Assay [13] concerns the target Neuronal acetylcholine receptor subunit alpha-7 (Rattus norvegicus, UniProt Q05941). Put plainly: Antagonist activity at rat alpha7 nAChR expressed in Xenopus laevis oocytes assessed as inhibition of acetylcholine-induced mean current response by two-electrode voltage clamp electrophysiology assay. The format is cell-based. The essentials: as §1
Assay [14] addresses Neuronal acetylcholine receptor subunit alpha-7 (Rattus norvegicus) (UniProt Q05941). As to the kind of experiment: Antagonist activity at rat alpha7 nAChR expressed in Xenopus laevis oocytes assessed as inhibition of acetylcholine-induced mean current response by measuring remaining current at 100 uM by two-electrode voltage clamp electrophysiology assay relative to control; values are per cent of control.

Assay [15] deals with T2, Neuronal acetylcholine receptor; alpha4/beta2 (Rattus norvegicus). As to the kind of experiment: Antagonist activity at rat alpha4beta2 nAChR expressed in Xenopus laevis oocytes assessed as inhibition of acetylcholine-induced mean current response by measuring remaining current at 100 uM by two-electrode voltage clamp electrophysiology assay relative to control; values are per cent of control.

The target in assay [16] is T3, Neuronal acetylcholine receptor; alpha3/beta4 (Rattus norvegicus). As to the kind of experiment: Antagonist activity at rat alpha3beta4 nAChR expressed in Xenopus laevis oocytes assessed as inhibition of acetylcholine-induced mean current response by measuring remaining current at 100 uM by two-electrode voltage clamp electrophysiology assay relative to control; values are per cent of control.

Structures are written as SMILES.

Chain of Neuronal acetylcholine receptor; alpha3/beta4 (P04757 whole entry): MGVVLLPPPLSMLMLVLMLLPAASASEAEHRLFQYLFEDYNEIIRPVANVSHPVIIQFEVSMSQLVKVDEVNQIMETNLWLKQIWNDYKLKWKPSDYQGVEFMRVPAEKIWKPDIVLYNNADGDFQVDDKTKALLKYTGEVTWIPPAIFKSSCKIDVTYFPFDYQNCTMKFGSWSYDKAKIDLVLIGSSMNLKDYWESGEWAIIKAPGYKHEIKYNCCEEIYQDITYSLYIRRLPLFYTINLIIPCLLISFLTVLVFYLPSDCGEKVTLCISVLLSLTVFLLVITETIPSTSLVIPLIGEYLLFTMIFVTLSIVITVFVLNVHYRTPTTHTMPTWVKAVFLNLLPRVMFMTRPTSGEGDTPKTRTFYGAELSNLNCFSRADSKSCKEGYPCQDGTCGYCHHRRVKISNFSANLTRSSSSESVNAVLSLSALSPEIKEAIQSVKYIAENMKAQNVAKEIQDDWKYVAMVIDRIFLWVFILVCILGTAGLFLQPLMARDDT
Chain of Neuronal acetylcholine receptor; alpha3/beta4 (P12392 whole entry): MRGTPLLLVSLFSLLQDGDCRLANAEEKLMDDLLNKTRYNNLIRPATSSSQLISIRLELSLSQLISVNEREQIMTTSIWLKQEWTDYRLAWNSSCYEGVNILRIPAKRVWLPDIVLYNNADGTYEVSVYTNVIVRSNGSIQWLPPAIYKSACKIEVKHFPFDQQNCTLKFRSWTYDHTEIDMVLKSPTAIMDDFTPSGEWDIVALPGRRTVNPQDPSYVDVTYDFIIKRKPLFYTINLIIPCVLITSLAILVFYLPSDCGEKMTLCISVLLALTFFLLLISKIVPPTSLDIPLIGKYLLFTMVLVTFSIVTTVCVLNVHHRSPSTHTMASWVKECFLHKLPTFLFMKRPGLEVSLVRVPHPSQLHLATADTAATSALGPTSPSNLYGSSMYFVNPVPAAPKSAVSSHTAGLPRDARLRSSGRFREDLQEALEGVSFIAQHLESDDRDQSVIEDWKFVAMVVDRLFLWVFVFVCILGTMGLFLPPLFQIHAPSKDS
Chain of Neuronal acetylcholine receptor subunit alpha-7 (Q05941 whole entry): as the sequence (Q05941 whole entry) above

Broadly, the Ki is the dissociation constant of the complex between target and ligand, obtained from inhibition or displacement. A low value points to tighter binding. The ED50 is the midpoint of the dose-response relation. As a reminder, the inhibition in vivo is how much of the control response was suppressed. As a reminder, the IC50 is the concentration that inhibits the measured activity by half. `Fc1ccc(-c2cncc([C@H]3C[C@H]4CC[C@H]3N4)c2)cn1` (racemic) registered a Ki in assay [1] of 0.00013 µM. Also, the Activity in the assay on Mus musculus [2] came to 10%; in the assay with Mus musculus [3], 10%; in [8], 0%; in assay [9] it was 5.5%; in [10], 0%. For the same compound, the ED50 in the assay with Mus musculus [4] was determined as 2.78 mg/kg; in the assay on Mus musculus [5], 0.69 mg/kg. Further, the AD50 in the assay with Mus musculus [6] is 0.002 mg/kg. Besides, the inhibition in vivo at 1 mg/kg in the assay on Mus musculus [7] is 10%. Moreover, the results for the IC50 in assay [11], in [12] and in assay [13] were 1.3 µM, 33 µM and 60 µM, respectively. Further, the residual activity turned out to be 36% in [14], 7.9% in assay [15] and 41% in assay [16].

As for `COc1ccc(-c2cncc([C@H]3C[C@H]4CC[C@H]3N4)c2)cn1` (racemic), affinity in assay [1] was put at a Ki of 0.00027 µM. In addition, the Activity in the assay with Mus musculus [2] turned out to be 8%; with Mus musculus [3] it was 17%; in assay [8] it was 0%; in assay [9] it was 2.4%; in assay [10], 1.2%. Further, the values for the ED50 with Mus musculus [4] and with Mus musculus [5] were 5.5 mg/kg and 0.56 mg/kg, respectively. Moreover, the AD50 in the assay on Mus musculus [6] was 0.0005 mg/kg. Also, in the assay with Mus musculus [7], the inhibition in vivo at 1 mg/kg turned out to be 10%. For the same compound, the IC50 in assay [11] worked out at 1.8 µM; in [12], 8.2 µM; in assay [13] it was 30 µM. The results for the residual activity in assay [14], in assay [15] and in assay [16] were 18%, 4.5% and 8.4%, respectively.

Take `Clc1cc(-c2cncc([C@H]3C[C@H]4CC[C@H]3N4)c2)ccn1` (racemic): in [1], the Ki was determined as 0.00029 µM. Moreover, the Activity with Mus musculus [2] amounted to 10%; in the assay on Mus musculus [3], 30%; in assay [8], 0%; in assay [9], 6.5%; in [10], 8.1%. Also, the ED50 in the assay with Mus musculus [4] came to 6.2 mg/kg; in the assay with Mus musculus [5], 1.6 mg/kg. The AD50 in the assay with Mus musculus [6] turned out to be 0.11 mg/kg. In addition, the inhibition in vivo at 1 mg/kg with Mus musculus [7] was 36%. For the same compound, the half-inhibitory concentration (IC50) in assay [11] is 11 µM; in assay [12], 20 µM; in [13] it was 97 µM. Also, the residual activity in assay [14] was found to be 47%; in assay [15], 5.7%; in assay [16], 10%.

For `Fc1cc(-c2cncc([C@H]3C[C@H]4CC[C@H]3N4)c2)ccn1` (racemic), in assay [1], the Ki is 0.00018 µM. The Activity came out at 13% in the assay on Mus musculus [2]; 34% with Mus musculus [3]; 0% in assay [8]; 9.5% in assay [9]; 5.7% in assay [10]. Also, the ED50 in the assay with Mus musculus [4] is 5.2 mg/kg; in the assay on Mus musculus [5], 1.78 mg/kg. Moreover, the AD50 in the assay on Mus musculus [6] was 0.0012 mg/kg. In addition, the inhibition in vivo at 1 mg/kg with Mus musculus [7] was determined as 46%. The IC50 in assay [11] worked out at 2.9 µM; in assay [12], 23 µM; in [13], 233 µM. Further, the residual activity is 90% in assay [14], 8.1% in assay [15] and 18% in assay [16].

`c1cc(-c2cncc([C@H]3C[C@H]4CC[C@H]3N4)c2)ccn1` (racemic) came in with a Ki in [1] of 0.00022 µM. Also, the Activity in the assay with Mus musculus [2] turned out to be 7%; with Mus musculus [3], 4%; in [8], 1%; in assay [9] it was 9.5%; in assay [10], 8.1%. Moreover, the results for the ED50 with Mus musculus [4] and with Mus musculus [5] were 5 mg/kg and 1.76 mg/kg, respectively. Besides, the AD50 in the assay with Mus musculus [6] stood at 0.039 mg/kg. Also, in the assay with Mus musculus [7], the inhibition in vivo at 1 mg/kg worked out at 20%. For the same compound, the results for the IC50 in assay [11], in assay [12] and in assay [13] were 7.1 µM, 23 µM and 179 µM, respectively. Besides, the residual activity turned out to be 69% in [14], 3.9% in assay [15] and 11% in assay [16].
